Here are results for 27 compounds from ChEMBL document CHEMBL1125686, “(Benzoylphenyl)piperidines: a new class of immunomodulators” (1991).

What all share (format): functional
In assay [1] the test system is Mus musculus. The experiment in a line: Maximal proliferation induced in the presence of the mitogen-Concanavalin A (stimulated blastogenesis) in mice cells dosed at 5 ug/mL. Also on record: unit not given here. In a few lines:
(§1)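 Splenocytes from female DBA/2 mice, 6–9 weeks old; red cells lysed with cold 0.17 M NH₄Cl. Cells plated at 5 × 10⁶ cells/mL in RPMI 1640 with 5% FCS, with compound (5–80 μg/mL range) and Con A, PWM or PHA at a batch-optimized concentration. Cultured 72 h at 37 °C, 5% CO₂, with [³H]thymidine for the final 24 h, read by scintillation. Triplicate wells; mean ± SD of three cultures.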

Assay [2] is filed under the species Mus musculus. The assay can be described thus: Maximal proliferation induced in the presence of the mitogen-PWM ( stimulated blastogenesis) in Mice cells at a dose of 40 ug/mL. Also on record: unit not given here. In a few lines:
as §1

For assay [3], the system named is Mus musculus. The assay can be described thus: Proliferation induced by the mitogen alone-Concanavalin A (control blastogenesis), in mice cells dosed at 5 ug/mL. The arrangement: unit not given here. Put shortly: as §1
The species named for assay [4] is Mus musculus. The experiment in a line: Proliferation induced by the mitogen alone-PWM (control blastogenesis), in Mice cells at a dose of 40 ug/mL. The arrangement: unit not given here. In a few lines: (§2)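 Splenocytes from female DBA/2 mice aged 6–9 weeks, red cells lysed with cold 0.17 M NH4Cl, cultured at 5 × 10⁶ cells/mL in RPMI 1640 with 5% FCS. Pokeweed mitogen added at a batch-adjusted optimal level, 72 h at 37 °C, 5% CO2. [³H]thymidine pulse for the final 24 h, then scintillation counting. Triplicates; mean ± SD of three cultures.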

The species named for assay [5] is Mus musculus. The assay can be described thus: Proliferation induced by the mitogen alone-PHA (control blastogenesis), in Mice cells at a dose of 5 ug/mL. The arrangement: unit not given here. Put shortly: as §1
Assay [6] is filed under the species Mus musculus. The assay can be described thus: Maximal proliferation induced in the presence of the mitogen-PHA ( stimulated blastogenesis) in Mice cells at a dose of 5 ug/mL. The arrangement: unit not given here. Put shortly:
as §1

The species entered for assay [7] is Mus musculus. The assay can be described thus: Proliferation induced by the mitogen alone-PWM (control blastogenesis), in Mice cells at a dose of 10 ug/mL. Also on record: unit not given here. Put shortly:
as §1

The species named for assay [8] is Mus musculus. The assay can be described thus: Maximal proliferation induced in the presence of the mitogen-PWM ( stimulated blastogenesis) in Mice cells at a dose of 10 ug/mL. Also on record: unit not given here. Put shortly: as §1
For assay [9], the species on record is Mus musculus. The assay can be described thus: Proliferation induced by the mitogen alone-PWM (control blastogenesis), in Mice cells at a dose of 80 ug/mL. The arrangement: unit not given here. Put shortly: as §2
The species entered for assay [10] is Mus musculus. The assay can be described thus: Maximal proliferation induced in the presence of the mitogen-PWM ( stimulated blastogenesis) in Mice cells at a dose of 80 ug/mL. Also on record: unit not given here. In a few lines: as §1
Assay [11] relates to Mus musculus. The experiment in a line: […] induction of Thyl+ antigen expression on murine bone marrow cells (Fraction B).(Control group). In a few lines: (§3)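 Bone marrow from female C57 BL/6 mice, 5–8 weeks old, separated on a discontinuous BSA gradient. Fraction A (lowest density) and fraction B (next lowest) resuspended at 10⁶ cells/mL in HBSS with 5% BSA. Cells incubated 24 h with one compound concentration, then stained directly with FITC anti-Thy1 and counted by epifluorescence microscopy. % Thy1⁺ cells recorded for treated and control cultures.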

Assay [12] deals with Mus musculus. The assay can be described thus: […] induction of Thyl+ antigen expression on murine bone marrow cells (Fraction A).(Control group). Put shortly: as §3
Assay [13] deals with Mus musculus. The assay can be described thus: […] induction of Thyl+ antigen expression on murine bone marrow cells (Fraction B).(Treated). Put shortly: as §3
For assay [14], the system named is Mus musculus. The assay can be described thus: […] induction of Thyl+ antigen expression on murine bone marrow cells (Fraction A).(Treated). In a few lines: as §3
For assay [15], the species on record is Mus musculus. The experiment in a line: Proliferation induced by the mitogen alone-PHA (control blastogenesis), in Mice cells at a dose of 7.5 ug/mL. Put shortly: as §1
The species named for assay [16] is Mus musculus. The experiment in a line: Maximal proliferation induced by the test compound in the presence of the mitogen-PHA ( stimulated blastogenesis) in Mice cells at a dose of 7.5 ug/mL. In a few lines: as §1
For assay [17], the species on record is Mus musculus. The assay can be described thus: Proliferation induced by the mitogen alone-PWM (control blastogenesis), in Mice cells at a dose of 20 ug/mL. Put shortly:
as §1

The species named for assay [18] is Mus musculus. The experiment in a line: Maximal proliferation induced by the test compound in the presence of the mitogen-PWM ( stimulated blastogenesis) in Mice cells at a dose of 20 ug/mL. In a few lines:
as §1

As for `Cc1ccc(C(=O)c2cc(N)ccc2N2CCC(C)CC2)cc1`, the Proliferative response in assay [1] worked out at 283.2; in assay [2] it was 48.9; in [3] it was 179.7; in [4], 53.8.
As for `CC(C)(C)C1CCN(c2ccc(N)cc2C(=O)c2ccc(Cl)cc2)CC1`, the Proliferative response in assay [5] is 59.1; in assay [6], 55; in assay [1] it was 31.9; in [7] it was 114.8; in [8] it was 137.5; in assay [3] it was 30.5.
As for `COc1ccc(C(=O)c2cc(N)ccc2N2CCC(C)CC2)cc1OC`, the Proliferative response in assay [9] is 44.9; in assay [1] it was 158.4; in assay [10], 48.8; in [3] it was 137.4.
Take “H-CSDAAVDVSSEITVKDLKEKKEVVEEAE-OH [THYMOSIN]”: the Differentiation is 6.3% in [11], 10.8% in assay [12], 9.4% in assay [13] and 21.9% in assay [14].
Regarding `CC1CCN(c2ccc(N)cc2C(=O)c2ccc(F)cc2)CC1`, the Proliferative response in assay [9] was determined as 72.2; in [1], 165.6; in [10], 69.9; in assay [3], 268.2.
As for `CC1CCN(c2ccc(Cl)cc2C(=O)c2ccc(Cl)cc2)CC1`, the Proliferative response in assay [1] is on record as 68.7; in [15] it was 14.6; in [3], 55.6; in assay [16], 8.2.
With `CC1CCN(c2ccc(N)cc2C(=O)c2ccccc2Cl)CC1`, the Proliferative response in assay [1] was found to be 165.5; in [17], 80; in [18], 85.8; in assay [3], 150.
Consider `CC1CCN(c2ccc(N)cc2C(=O)c2ccc(Br)cc2)CC1`, for which the Proliferative response was 7 in assay [5]; 11.1 in assay [6]; 123.4 in [1]; 56.4 in assay [2]; 118.7 in [3]; 40.5 in assay [4].
As for `Nc1ccc(N2CCCCC2)c(C(=O)c2ccc(Cl)cc2)c1`, the Proliferative response in [1] came to 21.3; in assay [7], 47.7; in assay [8], 44.8; in assay [3] it was 24.6.
As for `CC1CCN(c2ccccc2C(=O)c2ccc(Cl)cc2)CC1`, the Proliferative response was found to be 62.7 in [1], 17.4 in [15], 92.7 in [3] and 15.5 in [16].
Consider `CC1CCN(c2ccc(N)cc2C(=O)c2ccc(Cl)cc2Cl)CC1`, for which the Proliferative response came to 46.7 in assay [5]; 46.4 in assay [6]; 246.2 in assay [1]; 105.5 in assay [7]; 115.9 in assay [8]; 280 in [3].
As for `Cc1cc(C(=O)c2cc(N)ccc2N2CCC(C)CC2)cc(C)c1C`, the Proliferative response in assay [1] was determined as 206; in assay [17], 84.5; in assay [18], 77.1; in [3], 152.6.
On to `CC1CCCN(c2ccc(N(C)C)cc2C(=O)c2ccc(Cl)cc2)C1` (stereo not drawn), for which the Proliferative response worked out at 14.9 in assay [1], 21.4 in assay [7], 18.6 in assay [8] and 17.6 in assay [3].
Turning to `Cc1ccc(C(=O)c2cc(N)ccc2N2CCC(C)CC2)c(C)c1`, the Proliferative response in assay [9] was found to be 68.8; in assay [1] it was 250; in assay [10] it was 61.5; in [3], 279.6.
Consider `Cc1cccc(C(=O)c2cc(N)ccc2N2CCC(C)CC2)c1`, for which the Proliferative response in [5] was 47.9; in [6] it was 62.4; in [1], 414.1; in assay [7], 98.8; in assay [8], 135.9; in assay [3] it was 389.9.
Regarding `COc1ccc(C(=O)c2ccccc2N2CCC(C)CC2)cc1`, the Proliferative response was 165 in assay [1], 20.8 in assay [7], 15.5 in [8] and 127.5 in assay [3].
Take `CC1CCN(c2ccc(N)cc2C(=O)c2cccc(C(F)(F)F)c2)CC1`: the Proliferative response is listed as 34.3 in [5]; 36 in assay [6]; 297.7 in assay [1]; 79 in assay [7]; 79.9 in assay [8]; 332 in assay [3].
Consider `CC1CCN(c2ccc(N)cc2C(=O)c2ccccc2)CC1`, for which the Proliferative response is given as 167 in [1], 55.7 in [2], 188.1 in assay [3] and 48.9 in [4].
For `CNc1ccc(N2CCC(C)CC2)c(C(=O)c2ccc(Cl)cc2)c1`, the Proliferative response in [1] was determined as 21.3; in [7], 20.3; in assay [8], 19.5; in assay [3] it was 18.2.
For the compound `CC1CCN(c2ccc(N)cc2C(=O)c2cccc(Cl)c2)CC1`, the Proliferative response in assay [5] is recorded as 40.2; in assay [6], 40.9; in [1] it was 343.8; in assay [7], 102.8; in [8] it was 105; in [3] it was 316.
Regarding `COc1ccc(C(=O)c2cc(N)ccc2N2CCC(C)CC2)cc1`, the Proliferative response came to 36.3 in assay [5]; 54.3 in assay [6]; 363.6 in [1]; 103.3 in assay [7]; 121.8 in assay [8]; 322.1 in assay [3].
Take `CCC1CCN(c2ccc(N)cc2C(=O)c2ccc(Cl)cc2)CC1`: the Proliferative response in assay [5] is reported as 30.4; in [6] it was 37.4; in assay [1], 348; in assay [7], 88.7; in assay [8], 114.6; in assay [3], 319.5.
Consider `CC1CCN(c2ccccc2C(=O)c2ccccc2)CC1`, for which the Proliferative response was 9 in [1], 15.1 in assay [7], 24.7 in assay [8] and 13.6 in [3].
Consider `CC1CCN(c2ccc([N+](=O)[O-])cc2C(=O)c2ccc(Cl)cc2)CC1`, for which the Proliferative response amounted to 93.7 in [1], 42.7 in assay [2], 160.9 in [3] and 59.9 in assay [4].
For the compound `Nc1ccc(N2CCC(Cc3ccccc3)CC2)c(C(=O)c2ccc(Cl)cc2)c1`, the Proliferative response is recorded as 27.4 in [5]; 35.1 in [6]; 308 in assay [1]; 108.2 in [7]; 79.5 in [8]; 328 in assay [3].
Turning to `CC1CCN(c2ccc(N)cc2C(=O)c2ccc(Cl)c(Cl)c2)CC1`, the Proliferative response came out at 48.4 in assay [9], 151.5 in assay [1], 64.4 in assay [10] and 136.6 in assay [3].
For the compound `Nc1ccc(N2CCC(O)CC2)c(C(=O)c2ccc(Cl)cc2)c1`, the Proliferative response in [5] was determined as 45; in assay [6], 52.6; in assay [1], 281.1; in [7], 107.9; in [8] it was 88.7; in assay [3], 374.8.
